Results collected from several papers.
Each line is one published result; the experiments were not run side by side.
Adra1a: Alpha-1A adrenergic receptor (Adra1a, Rattus norvegicus, UniProt P43140)
Genome polyprotein protease: Genome polyprotein, protease (ZIKV, UniProt A0A024B7W1)
HTR7: 5-hydroxytryptamine receptor 7 (HTR7, Homo sapiens, UniProt P34969)
CTSB: Cathepsin B (CTSB, Homo sapiens, UniProt P07858)
DPP9: Dipeptidyl peptidase 9 (DPP9, Homo sapiens, UniProt Q86TI2)

CCCCCCCCCCCC(=O)OC[C@@H](COP(=O)(O)OCCNC(=O)c1ccc(Cn2c(=O)[nH]c3c(N)nc(OCCOC)nc32)cc1)OC(=O)CCCCCCCCCCC  inhibition (Adra1a; ligand displacement, radioligand; 10 µM): -11%
Oc1cccc(O)c1O  inhibition (Genome polyprotein protease; enzyme activity, inhibitor, FRET; 100 µM, pH 7): 11%
CC(C)C[C@H](NC(=O)[C@H](Cc1ccccc1)NC(=O)c1cnccn1)B(O)O  inhibition (Suppressor of tumorigenicity 14 protein (ST14, Homo sapiens, UniProt Q9Y5Y6); cell-free assay, inhibitor; 33 µM): 51.5%
C[C@@H]1O[C@@H](OC[C@H]2O[C@@H](Oc3c(-c4ccc(O)c(O)c4)oc4cc(O)cc(O)c4c3=O)[C@H](O)[C@@H](O)[C@@H]2O)[C@H](O)[C@H](O)[C@H]1O  inhibition (Genome polyprotein protease; enzyme activity, inhibitor; 200 µM, pH 8.5): 95.4%
C#Cc1n[nH]c2c(-c3cn([C@@H](C)c4ccccc4)c(=O)[nH]c3=O)cc(F)cc12  inhibition (Cyclin-dependent kinase 2, with cyclin E1 (CDK2, Homo sapiens, UniProt P24941); enzyme activity, inhibitor; 0.1 µM): -4.8%
Cn1c(=O)c2c(ncn2C)n(C)c1=O  inhibition (Genome polyprotein protease; enzyme activity, inhibitor, FRET; 100 µM, pH 7): 6%
CCN(CC)CCCC[C@H](NC(=O)[C@H](CC(C)C)NC(=O)[C@H](C)NC(=O)[C@H](Cc1ccccc1)NC(=O)c1ccc(C(C)(C)C)cc1)C(=O)N[C@@H](CO)C(=O)OC  inhibition (HTR7; ligand displacement, radioligand; 10 µM): 8%
O=C1c2c(O)cc(O)cc2O[C@H](c2cc(O)c(O)c(O)c2)[C@H]1O  inhibition (Genome polyprotein protease; enzyme activity, inhibitor, FRET; 100 µM, pH 7): 23%
c1ccc(C(NCCNC(c2ccccc2)c2ccccc2)c2ccccc2)cc1  inhibition (Voltage-dependent N-type calcium channel subunit alpha-1B (Cacna1b, Rattus norvegicus, UniProt Q02294); cell-free assay; 10 µM): -6%
Cn1cc(-c2cc(F)cc(N3CCn4c(cc5c4CCCC5)C3=O)c2CO)cc(Nc2ccc(N3CCN(C4COC4)CC3)cn2)c1=O  inhibition (MAP kinase-activated protein kinase 3 (MAPKAPK3, Homo sapiens, UniProt Q16644); enzyme activity, inhibitor; 0.1 µM): 9%
COc1cc(Nc2ncc(F)c(Nc3ccc4c(n3)NC(=O)C(C)(C)O4)n2)cc(OC)c1OC  inhibition (SNF-related serine/threonine-protein kinase (SNRK, Homo sapiens, UniProt Q9NRH2); binding; 10 µM): 7%
CC(C)N1CCC[C@H]1CNC(=O)c1cn(C2CCCC2)c(=O)c2c1c1ccccc1n2C  inhibition (Adra1a; ligand displacement, radioligand; 10 µM): 16%
O=c1c(O)c(-c2ccc(O)c(O)c2)oc2cc(O)cc(O)c12  inhibition (Genome polyprotein protease; enzyme activity, inhibitor, FRET; 100 µM, pH 7): 37%
C#Cc1n[nH]c2c(-c3cn(C(C)c4ccccn4)c(=O)[nH]c3=O)cc(F)cc12 (stereo not drawn)  inhibition (Dual specificity protein kinase CLK3 (CLK3, Homo sapiens, UniProt P49761); enzyme activity, inhibitor; 1 µM): 8.3%
N=C(N)c1ccc2cc(OC(=O)c3ccc(N=C(N)N)cc3)ccc2c1  inhibition (CTSB; enzyme activity, inhibitor; 10 µM): 48%
Cc1ncc(C)n2nc(/C=C/c3nc(N4CCCC4)cc(N4CCOCC4)n3)nc12  inhibition (C-C chemokine receptor type 2 (CCR2, Homo sapiens, UniProt P41597); cell-free assay; 10 µM): 10%
N#Cc1ccc(NCCNCC(=O)N2N=CCC2C#N)nc1 (stereo not drawn)  inhibition (DPP9; enzyme activity, inhibitor; 1 µM): 49%
O=C(Nc1cccnn1)N1CCN([C@@H]2CCOc3cc(C(F)(F)F)ccc32)CC1  inhibition (Oxysterols receptor LXR-beta (NR1H2, Homo sapiens, UniProt P55055); cell-free assay; 20 µM): -6%
CCOC(=O)c1ccc(OC(=O)CCCCCNC(=N)N)cc1  inhibition (Ubiquitin carboxyl-terminal hydrolase 14 (USP14, Homo sapiens, UniProt P54578); enzyme activity, inhibitor; 10 µM): 1%
O=c1c(O)c(-c2cc(O)c(O)c(O)c2)oc2cc(O)cc(O)c12  inhibition (Genome polyprotein protease; enzyme activity, inhibitor, FRET; 100 µM, pH 7): 88%
CC(C)C[C@H](NC(=O)[C@H]1O[C@@H]1C(=O)O)C(=O)NCCCCN=C(N)N  inhibition (CTSB; enzyme activity, inhibitor; 500 pM): 32%
Cn1cc(-c2cccc(N3CCc4c(sc5c4CC(C)(C)C5)C3=O)c2CO)cc(Nc2ccncn2)c1=O  inhibition (Cyclin-dependent kinase 8, with cyclin C (CDK8, Homo sapiens, UniProt P49336); enzyme activity, inhibitor; 1 µM): -1%
CN(C)C(=O)COC(=O)Cc1ccc(OC(=O)c2ccc(NC(=N)N)cc2)cc1  inhibition (DPP9; enzyme activity, inhibitor; 10 µM): 18%
O=C1N=C(N2CCCCN2)S/C1=C\c1ccc(F)cc1O  inhibition (HTR7; ligand displacement, radioligand; 10 µM): < 10%
